Bioassay records: PubChem BioAssay, Sanford-Burnham Center for Chemical Genomics
UBC13 polyUb = blocks human UBC13 polyubiquitin chain formation | AID 485273 | inhibition, % at 20 µM | TR-FRET | P61088 | 330,000 tested, 0.47% active; in the data active = inhibition above about 45%, passing the limit was not always enough
Target sequence (P61088 whole entry, looked up): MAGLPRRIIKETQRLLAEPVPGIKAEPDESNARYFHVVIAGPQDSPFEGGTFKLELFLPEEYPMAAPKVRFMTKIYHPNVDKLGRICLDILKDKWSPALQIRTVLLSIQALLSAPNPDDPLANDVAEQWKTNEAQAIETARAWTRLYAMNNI
SENP7 inh = SENP7 protease inhibition | recombinant SENP7, Z-RLRGG-aminoluciferin luminescence, 40 min | Q9BQF6 | 330,000 tested, 1.5% active | inhibition, % at 5 µM | AID 434973;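 active = inhibition above about 50% at the single test dose, limit read from the data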;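 also: plate controls were DMSO with enzyme for no effect and no enzyme buffer wells for full effect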
SENP6 block = SENP6 protease inhibition; 330,000 tested, 1.8% active; Recombinant SENP6 catalytic domain, aminoluciferin luminescence; inhibition, % at 10 µM; Q9GZR1;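 active = inhibition above about 50% at the single tested dose, limit read from the data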;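 also: plate controls were DMSO wells with enzyme for no effect and DMSO wells lacking enzyme for full effect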
SENP8 block-1 = SENP8 protease inhibition; 330,000 tested, 1.2% active; AID 2540; purified SENP8, Z-RLRGG-aminoluciferin cleavage, luminescence; inhibition, % at 10 µM; Q96LD8; in the data active = inhibition above about 50%
Target sequence (Q96LD8 whole entry, looked up): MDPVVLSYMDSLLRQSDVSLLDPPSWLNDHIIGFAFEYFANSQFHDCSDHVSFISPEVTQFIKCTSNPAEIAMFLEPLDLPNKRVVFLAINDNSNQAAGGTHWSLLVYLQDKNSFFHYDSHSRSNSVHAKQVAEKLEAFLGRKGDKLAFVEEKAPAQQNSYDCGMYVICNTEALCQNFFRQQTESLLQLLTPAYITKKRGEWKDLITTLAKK
Apaf-1 inh = inhibitors of human Apaf-1 apoptosome; O14727; inhibition, % at 20 µM; AID 489030; 330,000 tested, 0.71% active; reconstituted apoptosome caspase-3 activity, DEVD-Rh110 fluorescence; active = inhibition of at least 40% at 20 µM;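 also: plate controls were DMSO wells for no effect and DEVD-CHO caspase inhibitor wells for full effect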
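Assay system – apoptosome proteins · Medium – Hepes buffer, pH 7.5 · Also added – cytochrome c with DEVD-Rh110 · Timing – 30 min compound preincubation, 50 min activation, room temperature · Detection – Rh110 fluorescence, excitation 480 nm, emission 540 nm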
SENP8 block-2 = blocks human SENP8 cleavage of Nedd8 substrate; recombinant SENP8, Nedd8 substrate fluorescence; inhibition, % at 20 µM; 360,000 tested, 0.64% active; in the data active = inhibition mostly above about 40%, no sharp cut-off; inactive = mostly below about 27%
Casp3 UBC13 ctr = counter-screen for UBC13 inhibitors: human caspase-3 inhibition; shares compounds with UBC13 polyUb; AID 488856; inhibition, % at 20 µM; Recombinant caspase-3, Caspase-Glo 3/7 luminescence, 60 min; 1,400 tested, 4% active;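 active = mean inhibition across replicates above about 26%, limit read from the data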;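 also: plate controls were DMSO with caspase-3 for no effect and DMSO wells lacking enzyme for full effect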
UBC13 conf = confirmation of human UBC13 polyubiquitin inhibitors; shares compounds with UBC13 polyUb; inhibition, % at 10 µM; UBC13 polyubiquitination, TR-FRET, biochemical; 1,400 tested, 68% active; in the data active = inhibition above about 45%
An asterisk follows results filed as active. Shown are actives, neighbours in structure and some others; about 3% of the full set was active somewhere.

COc1ccc(NC(=O)CSc2nc3ccsc3c(=O)n2CCCCCC(=O)O)cc1 was read as UBC13 polyUb 62*, SENP7 inh -4, SENP6 block -15, SENP8 block-1 -11, Apaf-1 inh 3, SENP8 block-2 -1, Casp3 UBC13 ctr 0 and UBC13 conf 79*.
`CN(C)c1ccc(CNC(=O)C2Cc3c(-c4cccc(C(N)=O)c4)ccnc3O2)cc1` (centres undefined) gave SENP8 block-2 18.
CCN(CCCNC(=O)c1cc2c(-c3cccc(OC)c3)nn(C)c2s1)Cc1ccccc1 was read as UBC13 polyUb 49*, SENP7 inh -8, SENP6 block -1, SENP8 block-1 -13, Apaf-1 inh 7, SENP8 block-2 -224, Casp3 UBC13 ctr -5 and UBC13 conf 47*.
COc1cc(/C=N/NC(=O)c2sc(N)c(C#N)c2C)ccc1O was read as UBC13 polyUb 51*, SENP7 inh -1, SENP6 block -10, SENP8 block-1 2, Apaf-1 inh -3, SENP8 block-2 -467, Casp3 UBC13 ctr -2 and UBC13 conf 56*.
For COc1ccc(C(=O)Nc2ccc3c(c2)OCCO3)cc1[N+](=O)[O-] the results were UBC13 polyUb 5, SENP7 inh 8, SENP6 block 14, SENP8 block-1 -2, Apaf-1 inh 7 and SENP8 block-2 19.
CCOC(=O)c1c(C(C)(C)C)oc2ccc(O)cc12 was read as UBC13 polyUb 55*, SENP7 inh 1, SENP6 block 3, SENP8 block-1 6, Apaf-1 inh 16, SENP8 block-2 -1, Casp3 UBC13 ctr -5 and UBC13 conf 54*.
c1ccc(CCNc2nc(-c3ccncc3)cs2)cc1 was read as UBC13 polyUb 5, SENP7 inh 9, SENP6 block -22, SENP8 block-1 -5, Apaf-1 inh 4 and SENP8 block-2 -144.
Cc1c(N=Cc2ccncc2)c(=O)n(-c2ccccc2)n1C was read as UBC13 polyUb -11, SENP7 inh -9, SENP6 block 12, SENP8 block-1 -5, Apaf-1 inh 11 and SENP8 block-2 18.
`Cc1ccc(O)c(CNCCNCc2cc(C)ccc2O)c1` gave UBC13 polyUb 50*, SENP7 inh -4, SENP6 block -13, SENP8 block-1 2, Apaf-1 inh 28, SENP8 block-2 23, Casp3 UBC13 ctr 0 and UBC13 conf 52*.
Screening CCN1CCN(Cc2ccc(NC(=O)c3cc(NC(=O)c4cc(C)on4)cc(OC)c3)cc2C(F)(F)F)CC1 returned UBC13 polyUb 52*, SENP7 inh -2, SENP6 block -13, SENP8 block-1 3, Apaf-1 inh 33, SENP8 block-2 10, Casp3 UBC13 ctr -3 and UBC13 conf 26.
Cc1cc(C)cc(N(C(=O)c2snc(C(N)=O)c2N)C(C(=O)NCC2CCCO2)c2ccc(C)o2)c1 (centres undefined) was read as UBC13 polyUb 60*, SENP7 inh -9, SENP6 block -17, SENP8 block-1 1, Apaf-1 inh 16, SENP8 block-2 -309, Casp3 UBC13 ctr 0 and UBC13 conf 49*.
COc1ccc(-c2csc(Nc3ccc(Oc4ccccc4)cc3)n2)cc1 was read as SENP8 block-2 17.
Cc1nc(N)c2c(Cc3cccc4ccccc34)nn(C(C)(C)C)c2n1 was read as UBC13 polyUb 74*, SENP7 inh 7, SENP6 block 0, SENP8 block-1 -11, Apaf-1 inh 26, SENP8 block-2 7, Casp3 UBC13 ctr -4 and UBC13 conf 43.
Screening CSc1sc(-c2nnc(SCC(=O)Nc3ccccc3)n2C)c2c1C=CCC2 returned UBC13 polyUb 54*, SENP7 inh 10, SENP6 block 4, SENP8 block-1 -6, Apaf-1 inh -9, SENP8 block-2 24, Casp3 UBC13 ctr -1 and UBC13 conf inconclusive.
`Cc1ccccc1NC(=O)c1c(C)[nH]c(=S)c(C#N)c1-c1ccc(Cl)cc1` gave UBC13 polyUb 50*, SENP7 inh 10, SENP6 block -1, SENP8 block-1 1, Apaf-1 inh -8, SENP8 block-2 12, Casp3 UBC13 ctr -4 and UBC13 conf inconclusive.
`COc1cccc(/C=N/Nc2ncnc(Cl)c2N)c1O` gave UBC13 polyUb -38, SENP7 inh 15, SENP6 block 16, SENP8 block-1 7, Apaf-1 inh -5 and SENP8 block-2 -51.
`CCCN1CCN(CCCNC(=O)Cn2cc3c(n2)CCCC3)CC1` gave UBC13 polyUb 6, SENP7 inh -8, SENP6 block 9, SENP8 block-1 -5, Apaf-1 inh 18 and SENP8 block-2 4.
COc1ccc(NC(=O)CSc2nnc3n2CCCCC3)cc1S(=O)(=O)N(C)C was read as SENP8 block-2 1.
`COc1ccc(NCc2ccc3c(c2)OCO3)cc1Cl` gave UBC13 polyUb 6, SENP7 inh 1, SENP6 block 11, SENP8 block-1 -3, Apaf-1 inh 5 and SENP8 block-2 10.
For CCOC(=O)[C@]12CCCC=C1N(Cc1ccco1)C(=O)[C@H](CC(=O)NCc1cccc3ccccc13)C2 the results were SENP8 block-2 16.
Screening COc1cccc(CN2CCC2(C)C(=O)Nc2ccc(Cl)c(Cl)c2)c1F (centres undefined) returned SENP8 block-2 5.
For Cc1cccc(N(C(=O)c2snc(C(N)=O)c2N)C(C(=O)NCC2CCCO2)c2c[nH]c3ccccc23)c1 (centres undefined) the results were UBC13 polyUb 77*, SENP7 inh 4, SENP6 block -4, SENP8 block-1 3, Apaf-1 inh 11, SENP8 block-2 -311, Casp3 UBC13 ctr 4 and UBC13 conf 81*.
`C=C(C)COc1ccc(-c2[nH]ncc2Oc2cccc(OC)c2)c(O)c1` gave UBC13 polyUb 68*, SENP7 inh 1, SENP6 block -5, SENP8 block-1 -11, Apaf-1 inh 24, SENP8 block-2 27, Casp3 UBC13 ctr -4 and UBC13 conf 68*.
For O=C(CCCCn1c(=O)c2ccccc2n(Cc2ccccc2)c1=O)NC1CCN(Cc2ccccc2)CC1 the results were UBC13 polyUb 94*, SENP7 inh 5, SENP6 block 9, SENP8 block-1 -1, Apaf-1 inh 4, SENP8 block-2 26, Casp3 UBC13 ctr 1 and UBC13 conf 108*.
